{"source": "paper PMC12667952", "about": "(bioRxiv, 2025)", "key": {"[1]": {"target": "T1, hGlyT2^WT (Homo sapiens, UniProt Q9Y345)", "T1 sequence (Q9Y345 1-797)": "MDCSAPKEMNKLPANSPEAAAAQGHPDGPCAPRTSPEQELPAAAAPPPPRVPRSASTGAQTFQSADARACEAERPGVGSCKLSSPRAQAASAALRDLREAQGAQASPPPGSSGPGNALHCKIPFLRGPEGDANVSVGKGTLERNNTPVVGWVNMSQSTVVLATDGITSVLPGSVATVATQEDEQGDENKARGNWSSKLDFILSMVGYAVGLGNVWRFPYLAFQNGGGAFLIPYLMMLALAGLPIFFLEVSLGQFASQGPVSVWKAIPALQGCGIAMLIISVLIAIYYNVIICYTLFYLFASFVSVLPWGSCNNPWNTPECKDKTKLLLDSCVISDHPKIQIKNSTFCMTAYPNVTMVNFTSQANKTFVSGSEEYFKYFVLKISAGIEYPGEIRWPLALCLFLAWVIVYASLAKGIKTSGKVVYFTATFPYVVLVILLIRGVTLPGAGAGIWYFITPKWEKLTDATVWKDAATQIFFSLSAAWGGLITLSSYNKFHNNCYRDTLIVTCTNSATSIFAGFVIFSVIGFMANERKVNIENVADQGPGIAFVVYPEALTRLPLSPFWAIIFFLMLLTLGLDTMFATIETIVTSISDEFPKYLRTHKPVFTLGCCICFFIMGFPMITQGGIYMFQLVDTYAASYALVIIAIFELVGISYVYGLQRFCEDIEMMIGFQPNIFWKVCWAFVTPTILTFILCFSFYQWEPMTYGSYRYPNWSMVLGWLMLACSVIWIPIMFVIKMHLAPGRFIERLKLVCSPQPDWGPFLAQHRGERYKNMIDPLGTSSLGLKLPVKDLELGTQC", "format": "cell-based"}, "[2]": {"target": "T2, hGlyT2^D633E (Homo sapiens, UniProt Q9Y345, D633E)", "T2 sequence (Q9Y345 1-797 D633E)": "T1 sequence (Q9Y345 1-797) with D633E", "format": "cell-based"}, "[3]": {"target": "T2, hGlyT2^D633E", "experiment": "Reversibility", "format": "cell-based"}, "[4]": {"experiment": "Study 2: in-life plasma and CNS drug exposure study in male C57BL/6 mice", "format": "in vivo, mouse", "conditions": "50 mg/kg i.p., 30 min", "summary_of_the_method": "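Contract in-life study in male C57BL/6 mice (22 ± 2 g), acclimated for 3 days. Plasma and brain sampled at 30 and 120 min post-injection. Unbound plasma and brain concentrations calculated.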"}, "[5]": {"test_system": "CCI mice", "experiment": "Cold allodynia", "format": "in vivo, mouse", "conditions": "for Peak reduction of response rate to acetone stimulus: by 2-hour time point", "summary_of_the_method": "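CCI mice tested 14 days after surgery. […] Acetone-evoked cold allodynia scored before surgery, at t = 0 before dosing, and at 0.5, 1, 1.5, 2, 4 and 6 h. Expressed as % of maximal possible responses. Two-way ANOVA with Dunnett's test versus vehicle.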"}, "[6]": {"test_system": "PSNL mice", "experiment": "Mechanical allodynia", "format": "in vivo, mouse", "conditions": "50 mg/kg i.p., 90 mins"}, "[7]": {"test_system": "mice", "experiment": "Grip strength test", "format": "in vivo, mouse", "conditions": "30 min post-injection"}, "[8]": {"test_system": "naïve, uninjured mice", "experiment": "Respiratory function by whole-body plethysmography", "format": "in vivo, mouse", "summary_of_the_method": "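Whole-body plethysmography on naïve, uninjured mice in two parallel chambers linked to a pressure transducer. Mice briefly removed for injection, then returned. Breathing recorded for 5 min at 30, 60, 90, 120 and 180 min post-injection. Frequency, tidal volume and minute volume averaged and normalised to % baseline. […] Two-way ANOVA with Dunnett's test.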"}, "[9]": {"test_system": "C57BL/6J mice", "experiment": "Conditioned place preference", "format": "in vivo, mouse", "conditions": "50 and 150 mg/kg, i.p."}, "[10]": {"target": "serotonin 2A (5-HT2A) receptor (Homo sapiens, UniProt P28223)", "sequence (P28223 whole entry, species assumed)": "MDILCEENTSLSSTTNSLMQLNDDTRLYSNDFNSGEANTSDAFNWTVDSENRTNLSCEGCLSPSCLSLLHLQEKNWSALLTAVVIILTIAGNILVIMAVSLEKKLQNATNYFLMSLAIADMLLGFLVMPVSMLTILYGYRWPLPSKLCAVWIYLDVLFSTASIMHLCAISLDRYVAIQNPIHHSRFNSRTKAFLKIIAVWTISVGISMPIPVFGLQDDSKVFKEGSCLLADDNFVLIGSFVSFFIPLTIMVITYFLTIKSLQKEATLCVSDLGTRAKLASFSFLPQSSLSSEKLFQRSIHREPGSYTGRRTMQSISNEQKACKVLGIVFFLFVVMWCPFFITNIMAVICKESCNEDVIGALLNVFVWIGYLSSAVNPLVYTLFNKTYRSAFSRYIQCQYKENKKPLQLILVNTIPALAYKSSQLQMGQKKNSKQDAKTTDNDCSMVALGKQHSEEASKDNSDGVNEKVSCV", "experiment": "5-HT2A receptor antagonist IC50 determination", "format": "cell-based"}, "[11]": {"test_system": "adrenergic receptors", "experiment": "Cerep panel off-target selectivity screen, adrenergic receptors", "format": "binding", "conditions": "1 × 10^-5 M"}, "[12]": {"test_system": "muscarinic receptors", "experiment": "Cerep panel off-target selectivity screen, muscarinic receptors", "format": "binding", "conditions": "1 × 10^-5 M"}}, "note": "Positions count from the first letter of the chain named. “Also recorded” adds a separate entry of the source. Read-outs that look alike come from different tables or passages of the source."}
{"compound": "CN(C)C1(CNC(=O)c2ccc3c(c2)CCN3C(=O)c2ccccc2)CCOCC1", "note": "[RPI-GLYT2–82, 1-benzoyl-N-((4-(dimethylamino)tetrahydro-2H-pyran-4-yl)methyl)indoline-5-carboxamide]", "values": [{"measurement": "IC50", "setting": "[1]", "value": 550, "unit": "nM"}, {"measurement": "IC50", "setting": "[1]; IC50, inhibition of glycine transport currents, hGlyT2^WT, Xenopus oocytes, currents generated by EC50 (30 μM) glycine, n = 5", "value": 554, "unit": "nM"}, {"measurement": "IC50", "setting": "[2]", "value": "> 10000", "unit": "nM"}, {"measurement": "Reduction in potency of inhibition, D633E versus WT", "setting": "[2]", "value": "> 18", "unit": "fold"}, {"measurement": "Washout of inhibitor from hGlyT2^D633E", "setting": "[3]", "value": "almost immediate"}, {"measurement": "Cu,b, calculated unbound concentration in brain", "setting": "[4]", "value": 597.89, "unit": "nM"}, {"measurement": "Peak reduction of response rate to acetone stimulus", "setting": "[5]; 50 mg/kg i.p.", "value": 59, "unit": "%"}, {"measurement": "Peak reduction of response rate to acetone stimulus", "setting": "[5]; 100 mg/kg i.p.", "value": 62, "unit": "%"}, {"measurement": "Efficacy at alleviating cold allodynia compared to gabapentin", "setting": "[5]; 50 and 100 mg/kg", "value": "comparable efficacy to the control compound gabapentin; also recorded: equivalent efficacy"}, {"measurement": "Time of peak anti-allodynia effects, cold allodynia", "setting": "[5]; 50 and 100 mg/kg", "value": "≤ 2", "unit": "h"}, {"measurement": "Peak reduction of response rate to von Frey stimulus", "setting": "[6]", "value": 22.5, "unit": "%"}, {"measurement": "Grip strength (muscle weakness)", "setting": "[7]; 50 mg/kg", "value": "not at 50 mg/kg"}, {"measurement": "Grip strength (muscle weakness)", "setting": "[7]; 250 mg/kg, recovered at 60 minutes", "value": "transient deficits in the grip-strength test; also recorded: transient muscle weakness"}, {"measurement": "Respiration frequency, minute volume (MVb), tidal volume (TVb)", "setting": "[8]; 50 mg/kg", "value": "did not change"}, {"measurement": "Respiratory frequency, MVb and TVb", "setting": "[8]; 250 mg/kg, frequency and MVb first hour, TVb first 30 minutes", "value": "transient changes"}, {"measurement": "Preference for the paired chamber", "setting": "[9]", "value": "did not increase preference; also recorded: no significant preference"}, {"measurement": "IC50", "setting": "[10]", "value": 1900, "unit": "nM"}, {"measurement": "Activity at adrenergic receptors", "setting": "[11]", "value": "inactive"}, {"measurement": "Activity at muscarinic receptors", "setting": "[12]", "value": "inactive"}]}
